The record followed here is ChEMBL document CHEMBL4266000, “Discovery of Novel 4-Arylisochromenes as Anticancer Agents Inhibiting Tubulin Polymerization” (ACS Med Chem Lett, 2018).

Series [1] deals with KB. Briefly: Antiproliferative activity against human KB cells after 72 hrs by MTT assay. The format is functional, cell-based. In outline:
(§1)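 MTT viability read-out after 72 h continuous exposure to test compounds. Performed in triplicate and reported as IC50, means ± SD, n = 3.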

The subject of series [2] is HCT-8. In words: Antiproliferative activity against human HCT8 cells after 72 hrs by MTT assay. The class given is functional, cell-based. The following applies: HCT-8, 72 h. In outline: as §1
For series [3], the system named is MDA-MB-231. Briefly: Antiproliferative activity against human MDA-MB-231 cells after 72 hrs by MTT assay. The format is functional, cell-based. The following applies: MDA-MB-231, 72 h. In outline:
as §1
For orientation: Tetrazolium assays rely on reduction of a dye to a coloured formazan, in cell work by metabolically active cells.

Series [4] has as its system K562. Briefly: Antiproliferative activity against human K562 cells after 72 hrs by MTT assay. The class given is functional, cell-based. The following applies: K562, 72 h. The procedure, abridged: as §1
Series [5] relates to H22. Briefly: Antiproliferative activity against […] cells after 72 hrs by MTT assay. The following applies: Mus musculus, H22, 72 h. The class given is functional, cell-based. The procedure, abridged:
as §1

For series [6], the system named is L02. In words: Cytotoxicity against human LO2 cells after 72 hrs by MTT assay. The format is cell-based. The following applies: L02, 72 h. In outline: as §1
Series [7] concerns HepG2. Briefly: Antiproliferative activity against human HepG2 cells after 72 hrs by MTT assay. The format is functional, cell-based. The following applies: HepG2, 72 h. In outline:
as §1

Series [8] in a line: Inhibition of porcine brain tubulin polymerization after 30 mins by spectrophotometric method. Also noted: species or system Sus scrofa.
The species entered for series [9] is Sus scrofa. Briefly: Inhibition of [3H]colchicine binding to biotinylated porcine tubulin at 1 uM after 2 hrs by scintillation proximity assay. Background: SPA uses beads or plates that emit light when radiolabelled molecules are held near them.
Series [10] is filed under the species Sus scrofa. Briefly: Inhibition of [3H]colchicine binding to biotinylated porcine tubulin at 5 uM after 2 hrs by scintillation proximity assay.
The subject of series [11] is K562. In words: Induction of microtubule network disruption in human K562 cells after 24 hrs by DAPI staining based immunofluorescence assay. The class given is functional, cell-based. The procedure, abridged:
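K562 cells exposed at 5, 10 or 20 nM for 24 h. Microtubule network visualized by immunofluorescence against untreated cells.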

Series [12] concerns K562. In words: Cell cycle arrest in human K562 cells assessed as accumulation at G2/M phase at 5 nM after 48 hrs by propidium iodide staining based flow cytometry. The format is functional. In outline:
(§2)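 K562 cells treated at 5, 10 or 20 nM for 48 h. Stained with propidium iodide and DNA content analysed for the fraction in G2/M.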
For orientation: A flow cytometer gives signals particle by particle.

Series [13] deals with K562. In words: Cell cycle arrest in human K562 cells assessed as accumulation at G2/M phase at 10 nM after 48 hrs by propidium iodide staining based flow cytometry. The class given is functional. The procedure, abridged:
as §2

For series [14], the system named is K562. In words: Cell cycle arrest in human K562 cells assessed as accumulation at G2/M phase at 20 nM after 48 hrs by propidium iodide staining based flow cytometry. The class given is functional. The procedure, abridged:
as §2

Series [15] has as its system K562. In words: Induction of apoptosis in human K562 cells assessed as early apoptotic cells at 5 nM after 48 hrs by Annexin V-APC/7-AAD staining based flow cytometry (reference value: 5.7%). The class given is functional.
Series [16] relates to K562. In words: Induction of apoptosis in human K562 cells assessed as late apoptotic cells at 5 nM after 48 hrs by Annexin V-APC/7-AAD staining based flow cytometry (reference value: 5.7%). The class given is functional.
In series [17] the test system is K562. In words: Induction of apoptosis in human K562 cells assessed as early apoptotic cells at 10 nM after 48 hrs by Annexin V-APC/7-AAD staining based flow cytometry (reference value: 5.7%). The format is functional.
For series [18], the system named is K562. In words: Induction of apoptosis in human K562 cells assessed as late apoptotic cells at 10 nM after 48 hrs by Annexin V-APC/7-AAD staining based flow cytometry (reference value: 5.7%). The format is functional.
Series [19] has as its system K562. Briefly: Induction of apoptosis in human K562 cells assessed as early apoptotic cells at 20 nM after 48 hrs by Annexin V-APC/7-AAD staining based flow cytometry (reference value: 5.7%). The format is functional.
The test system of series [20] is K562. In words: Induction of apoptosis in human K562 cells assessed as late apoptotic cells at 20 nM after 48 hrs by Annexin V-APC/7-AAD staining based flow cytometry (reference value: 5.7%). The class given is functional.
For series [21], the system named is K562. Briefly: Induction of apoptosis in human K562 cells after 48 hrs by Annexin V-APC/7-AAD staining based flow cytometry. The class given is functional, cell-based.
For series [22], the system named is K562. Briefly: Induction of mitochondrial membrane depolarization in human K562 cells at 5 nM after 48 hrs by JC-1 probe based flow cytometry (reference value: 0.6%). The class given is functional. The procedure, abridged:
(§3)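 K562 cells treated at 0, 5, 10 or 20 nM for 48 h. Mitochondrial membrane potential measured with JC-1 probe and the percentage of cells with collapsed potential recorded.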

Series [23] deals with K562. In words: Induction of mitochondrial membrane depolarization in human K562 cells at 10 nM after 48 hrs by JC-1 probe based flow cytometry (reference value: 0.6%). The format is functional. The procedure, abridged: as §3
Series [24] concerns K562. In words: Induction of mitochondrial membrane depolarization in human K562 cells at 20 nM after 48 hrs by JC-1 probe based flow cytometry (reference value: 0.6%). The format is functional. In outline:
as §3

The test system of series [25] is HUVEC. Briefly: Antimigratory activity in HUVEC after 24 hrs by wound healing based phase contrast microscopy. The class given is functional, cell-based. The following applies: Homo sapiens. In outline: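 Confluent HUVEC monolayer scraped to make a wound. Cells exposed to test agent and migration into the scraped area followed over 24 h.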
Series [26] concerns HUVEC. In words: Antivascular activity against HUVEC assessed as reduction in capillary like tube formation up to 20 nM after 6 hrs by inverted microscopic based matrigel method. The class given is functional, cell-based. The following applies: Homo sapiens. The procedure, abridged: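 HUVECs seeded on matrigel to form capillary-like tubules, then exposed to 0, 5, 10 or 20 nM for 6 h. Disruption of tube networks scored.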

Series [27] has as its system H22. Briefly: Antitumor activity against […] cells xenografted in ICR mouse assessed as reduction in tumor weight at 15 mg/kg, iv qd for 21 consecutive days. Set-up: scale not given: the % may be the effect or the level left. The format is functional. The procedure, abridged: (§4)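 H22 cells inoculated subcutaneously into the right flank of mice. Dosing i.v. at 15 or 30 mg/kg per day, or paclitaxel 8 mg/kg every 2 days, for 21 days. Tumor size and body weight recorded every 2 days. Tumor weight compared with vehicle at day 21.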

Series [28] relates to H22. Briefly: Antitumor activity against […] cells xenografted in ICR mouse assessed as reduction in tumor weight at 30 mg/kg, iv qd for 21 consecutive days. The class given is functional. Also noted: scale not given: the % may be the effect or the level left. The procedure, abridged: as §4
The subject of series [29] is Mus musculus. In words: Toxicity in ICR mouse xenografted with […] cells assessed as decrease in body weight up to 30 mg/kg, iv qd for 21 consecutive days measured every 2 days. The format is organism-based. The following applies: in vivo, 48 h. In outline:
as §4

The test system of series [30] is H22. In words: Antitumor activity against […] cells xenografted in ICR mouse assessed as reduction in tumor weight at 8 mg/kg, iv per 2 days for 21 consecutive days. The class given is functional. Also noted: scale not given: the % may be the effect or the level left. In outline: as §4
For series [31], the system named is Mus musculus. In words: Toxicity in ICR mouse xenografted with […] cells assessed as decrease in body weight at 8 mg/kg, iv per 2 days for 21 consecutive days measured every 2 days. The class given is organism-based. The following applies: in vivo, 48 h. The procedure, abridged: as §4

pIC50: −log10 of the molar value. The source made the active and inactive calls. The rule behind the calls is not given here.

As usually defined, the pIC50 is the negative decadic logarithm of the IC50, by convention in mol/L. In the case of `COc1ccc2c(c1O)COC(C)C2=O` (centres undefined), the pIC50 in [1] was 4.60; in series [2] it was 4.45; in [3], 4.52; in series [4], 4.69; in series [5], 4.74; in [6], 4.65. Besides, the figures for the pIC50 in series [7] and in series [8] were 4.63 and 4.97, respectively.

For `COc1ccc2c(c1O)COC=C2c1cc(OC)c(OC)c(OC)c1`, the pIC50 was 7.80 in [1]; 7.60 in series [2]; 7.55 in series [3]; 7.72 in [4]; 8.00 in series [5]; 6.86 in series [6]. Also, the pIC50 in series [7] is 7.59; in series [8] it was 5.38.

As a reminder, the inhibition is how much of the control response was suppressed. On to `COc1ccc2c(c1O)COC[C@@H]2c1cc(OC)c(OC)c(OC)c1`, for which the pIC50 is 7.92 in series [1]; 7.92 in series [2]; 7.96 in series [3]; 8.10 in series [4]; 8.10 in [5]; 7.24 in series [6]. In addition, the pIC50 in [8] was 5.60. The results for the inhibition in series [9] and in series [10] were 79.4% and 92.6%, respectively.

Regarding `COc1cc2c(cc1O)C(c1cc(OC)c(OC)c(OC)c1)=COC2`, in [7], the pIC50 was less than 5.00.

Compound `COc1cc2c(cc1O)C(c1cc(OC)c(OC)c(OC)c1)COC2` (centres undefined) gave a pIC50 in series [7] of less than 5.00.

Turning to `COc1ccc2c(c1O)COC[C@H]2c1cc(OC)c(OC)c(OC)c1`, the pIC50 in series [1] is 6.06; in series [2], 6.03; in series [3], 6.05; in [4], 6.34; in series [5], 6.10; in series [6], 6.05. Also, the pIC50 in series [8] was 5.37.

For `COc1ccc2c(c1O)COCC2c1cc(OC)c(OC)c(OC)c1` (racemic), the negative logarithm of the IC50 (pIC50) in series [1] was 7.60; in series [2], 7.52; in series [3] it was 7.66; in [4], 8.00; in series [5], 7.96; in series [6], 7.02. Besides, the pIC50 in series [7] was 7.82; in [8], 5.51. Moreover, the results for the inhibition in series [9] and in [10] were 76.4% and 89.6%, respectively. In addition, the Activity result in series [11] is “Dose-dependent effect”; in series [12], 17.5%; in [13] it was 19.5%; in [14], 22.4%; in series [15], 13.7%; in [16], 13.7%. For the same compound, the Activity in [17] is 29%; in series [18] it was 29%; in series [19] it was 54.1%; in series [20], 54.1%; in series [21] it was “Dose-dependent effect”; in series [22] it was 12.7%. Moreover, the Activity in [23] is 26.7%; in series [24], 55.1%; in [25] it was “Dose-dependent effect”; in [27], 46.5%; in [28], 62.3%; in series [29] it was “Non-Toxic”. The outcome in series [26] was Active.

Consider `COc1ccc(/C=C\c2cc(OC)c(OC)c(OC)c2)cc1O` [COMBRETASTATIN A4], for which the pIC50 in series [1] is 7.92; in [2], 7.82; in series [3] it was 7.82; in [4], 7.82; in series [5] it was 8.10; in series [6], 7.02. In [8], this compound gave a pIC50 of 5.60. The Activity was determined as 44.8% in [27] and 55.3% in series [28].

Consider `CC(=O)O[C@H]1C(=O)[C@@]2(C)[C@H]([C@H](OC(=O)c3ccccc3)[C@]3(O)C[C@H](OC(=O)[C@H](O)[C@@H](NC(=O)c4ccccc4)c4ccccc4)C(C)=C1C3(C)C)[C@]1(OC(C)=O)CO[C@@H]1C[C@@H]2O` [PACLITAXEL], for which the Activity is 72.1% in [30] and “Toxic” in series [31].
